The target of data set [1] is Protein kinase C delta type (Homo sapiens) (UniProt Q05655). Description: Inhibition of human PKCdelta. The settings on record: concentration not given here. A digest of the protocol:
(§1)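 Selectivity screen run externally (Invitrogen SelectScreen). Percent inhibition measured at 1 μM compound, mean of 2 measurements.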

Data set [2] has as its target Calcium/calmodulin-dependent protein kinase type II subunit delta (Homo sapiens) (UniProt Q13557). Description: Inhibition of human CaMK2delta. The settings on record: concentration not given here. A digest of the protocol:
as §1

The target in data set [3] is G protein-coupled receptor kinase 5 (Homo sapiens) (UniProt P34947). Kind of data set: Inhibition of human GRK5. The note with it: concentration not given here. A digest of the protocol: as §1
In data set [4] the target is Serine/threonine-protein kinase MARK1 (Homo sapiens) (UniProt Q9P0L2). Description: Inhibition of human MARK1. The note with it: concentration not given here. A digest of the protocol: as §1
Data set [5] has as its target T1, Protein kinase C epsilon type (Homo sapiens) (UniProt Q02156).
T1 sequence (whole entry): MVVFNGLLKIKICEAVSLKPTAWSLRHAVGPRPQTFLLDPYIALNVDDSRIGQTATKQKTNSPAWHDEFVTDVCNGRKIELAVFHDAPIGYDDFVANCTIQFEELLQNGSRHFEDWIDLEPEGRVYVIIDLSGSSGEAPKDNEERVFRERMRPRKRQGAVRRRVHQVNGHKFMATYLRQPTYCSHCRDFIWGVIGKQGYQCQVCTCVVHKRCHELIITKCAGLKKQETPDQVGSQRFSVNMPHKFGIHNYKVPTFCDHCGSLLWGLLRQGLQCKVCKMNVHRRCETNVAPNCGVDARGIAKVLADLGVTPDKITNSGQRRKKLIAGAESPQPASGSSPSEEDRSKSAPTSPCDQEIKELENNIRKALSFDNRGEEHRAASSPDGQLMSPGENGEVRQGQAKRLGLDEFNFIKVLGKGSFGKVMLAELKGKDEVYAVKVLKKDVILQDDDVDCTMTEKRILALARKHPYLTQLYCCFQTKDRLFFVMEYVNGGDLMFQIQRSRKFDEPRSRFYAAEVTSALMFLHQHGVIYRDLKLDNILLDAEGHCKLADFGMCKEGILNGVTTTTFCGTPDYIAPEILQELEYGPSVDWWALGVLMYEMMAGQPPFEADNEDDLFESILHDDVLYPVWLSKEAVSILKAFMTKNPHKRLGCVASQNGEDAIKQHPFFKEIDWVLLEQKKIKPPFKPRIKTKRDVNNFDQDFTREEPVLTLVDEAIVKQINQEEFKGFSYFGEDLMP
Kind of data set: Inhibition of PKCepsilon. The note with it: concentration not given here.

Data set [6] addresses T2, Calcium/calmodulin-dependent protein kinase type IV (Homo sapiens) (UniProt Q16566).
T2 sequence (whole entry): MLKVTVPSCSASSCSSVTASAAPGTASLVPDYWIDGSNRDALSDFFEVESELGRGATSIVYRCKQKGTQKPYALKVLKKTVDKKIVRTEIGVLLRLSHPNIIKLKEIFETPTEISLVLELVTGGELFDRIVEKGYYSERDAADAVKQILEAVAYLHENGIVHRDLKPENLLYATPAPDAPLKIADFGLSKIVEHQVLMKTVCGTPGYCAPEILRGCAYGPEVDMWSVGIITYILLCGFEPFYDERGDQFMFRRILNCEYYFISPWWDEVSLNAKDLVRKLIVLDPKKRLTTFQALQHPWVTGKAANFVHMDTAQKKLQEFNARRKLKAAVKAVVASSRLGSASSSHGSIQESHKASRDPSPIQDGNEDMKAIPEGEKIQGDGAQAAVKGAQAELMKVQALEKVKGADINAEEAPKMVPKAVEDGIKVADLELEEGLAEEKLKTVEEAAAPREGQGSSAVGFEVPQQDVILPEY
Description: Inhibition of human CaMK4. The note with it: concentration not given here. A digest of the protocol: as §1

Data set [7] is described as follows: Half life in rats after 2 mg/kg intravenous dose. The format is ADME, organism-based. Also on record: dose 2 mg/kg, route intravenous. The settings on record: Sprague-Dawley, rat, in vivo. The method, boiled down: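 Rats dosed iv 2 mg/kg (n = 2) or po 5 mg/kg (n = 3) in 10% NMP, 10% Cremophor, 80% pH 4.63 buffer. PK parameters derived from iv dosing, reported as mean ± SD.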

The nature of data set [8]: AUC (0 to 8 hrs) in Sprague-Dawley rat at 5 mg/kg, po. The format is ADME, organism-based. More on the design: time < 8 hr, dose 5 mg/kg, route oral. The settings on record: plasma.
Data set [9] has as its target Serine/threonine-protein kinase MARK2 (Homo sapiens) (UniProt Q7KZI7). Description: Inhibition of human MARK2. The note with it: concentration not given here. The method, boiled down:
as §1

The target in data set [10] is Calcium/calmodulin-dependent protein kinase type 1D (Homo sapiens) (UniProt Q8IU85). Kind of data set: Inhibition of CaMK1delta. The settings on record: concentration not given here. The method, boiled down: as §1
For a further data set, the system named is Caco-2. Description: Ratio of permeability from basolateral to apical side to apical to basolateral side in human Caco-2 cells. In kind it is ADME, cell-based.
The target in data set [11] is T3, Serine/threonine-protein kinase D2 (Homo sapiens, UniProt Q9BZL6).
T3 sequence (Q9BZL6 whole entry): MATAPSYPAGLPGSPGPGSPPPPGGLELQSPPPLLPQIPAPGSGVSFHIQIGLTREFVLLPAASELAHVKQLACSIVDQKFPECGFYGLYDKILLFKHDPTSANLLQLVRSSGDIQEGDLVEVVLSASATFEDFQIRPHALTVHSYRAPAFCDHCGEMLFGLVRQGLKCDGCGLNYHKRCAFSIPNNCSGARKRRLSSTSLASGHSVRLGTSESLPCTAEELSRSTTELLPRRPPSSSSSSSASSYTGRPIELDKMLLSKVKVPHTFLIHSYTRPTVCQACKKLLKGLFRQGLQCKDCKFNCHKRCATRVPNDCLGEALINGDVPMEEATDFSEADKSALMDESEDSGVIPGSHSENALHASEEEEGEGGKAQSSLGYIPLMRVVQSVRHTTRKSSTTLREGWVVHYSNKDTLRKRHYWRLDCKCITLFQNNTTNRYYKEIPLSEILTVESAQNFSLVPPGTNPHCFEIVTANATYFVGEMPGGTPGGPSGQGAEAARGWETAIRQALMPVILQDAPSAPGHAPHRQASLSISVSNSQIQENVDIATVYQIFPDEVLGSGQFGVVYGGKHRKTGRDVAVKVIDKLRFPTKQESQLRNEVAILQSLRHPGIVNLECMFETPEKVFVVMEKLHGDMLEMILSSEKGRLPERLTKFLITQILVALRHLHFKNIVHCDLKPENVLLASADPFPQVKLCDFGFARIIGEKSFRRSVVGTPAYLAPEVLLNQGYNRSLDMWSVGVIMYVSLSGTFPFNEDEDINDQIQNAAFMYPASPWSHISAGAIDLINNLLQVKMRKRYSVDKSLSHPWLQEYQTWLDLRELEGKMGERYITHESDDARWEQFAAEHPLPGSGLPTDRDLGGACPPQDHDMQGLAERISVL
Description: Inhibition of PKD2 by TR-FRET assay.

The target of data set [12] is T4, Serine/threonine-protein kinase D1 (Homo sapiens, UniProt Q15139).
T4 sequence (Q15139 whole entry): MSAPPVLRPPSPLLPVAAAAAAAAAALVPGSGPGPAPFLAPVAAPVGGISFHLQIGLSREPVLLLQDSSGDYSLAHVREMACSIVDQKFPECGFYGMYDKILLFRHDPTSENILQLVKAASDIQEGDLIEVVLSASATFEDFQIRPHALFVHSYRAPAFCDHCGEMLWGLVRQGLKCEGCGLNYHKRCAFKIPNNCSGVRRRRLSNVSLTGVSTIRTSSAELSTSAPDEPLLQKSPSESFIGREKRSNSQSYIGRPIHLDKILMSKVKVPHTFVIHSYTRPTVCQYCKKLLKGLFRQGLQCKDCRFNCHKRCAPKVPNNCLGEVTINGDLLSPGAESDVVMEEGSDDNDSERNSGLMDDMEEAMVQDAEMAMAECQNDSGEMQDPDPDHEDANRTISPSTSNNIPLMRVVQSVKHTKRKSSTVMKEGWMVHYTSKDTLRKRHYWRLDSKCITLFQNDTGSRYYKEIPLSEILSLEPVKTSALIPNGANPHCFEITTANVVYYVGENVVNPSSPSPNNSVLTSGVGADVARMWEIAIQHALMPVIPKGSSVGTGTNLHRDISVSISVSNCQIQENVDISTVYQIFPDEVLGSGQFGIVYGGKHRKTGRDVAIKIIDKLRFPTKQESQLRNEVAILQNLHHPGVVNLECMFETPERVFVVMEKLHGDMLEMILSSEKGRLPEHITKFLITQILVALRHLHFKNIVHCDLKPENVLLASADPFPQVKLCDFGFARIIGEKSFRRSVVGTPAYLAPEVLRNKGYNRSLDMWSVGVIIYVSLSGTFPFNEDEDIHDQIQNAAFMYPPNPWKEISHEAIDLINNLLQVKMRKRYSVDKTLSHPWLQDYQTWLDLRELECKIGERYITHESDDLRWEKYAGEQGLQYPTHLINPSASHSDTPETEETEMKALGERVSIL
Description: Inhibition of PKD1 by TR-FRET assay. A digest of the protocol: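 Full-length wild-type PKD1 expressed and purified from Sf9 cells, 0.2 μg/mL, in 35 mM Tris-HCl pH 7.5, 5 mM MgCl2, 0.02% Tween-20, 20 μM ATP, 1 mM DTT. Reaction started with 2 μM biotinylated syntide-2 and run 50 min at room temperature. Stopped with EDTA plus europium anti-rabbit IgG, anti-phospho-syntide-2 antibody and streptavidin-APC. LANCE TR-FRET 665/615 ratio read after 1 h. 11-point curves in triplicate gave IC50.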
(TR-FRET usually uses a lanthanide donor and a delayed reading to cut background.)

The target of data set [13] is T4, Serine/threonine-protein kinase D1. Description: Inhibition of PKD1 assessed as inhibition of HDAC5 neuclear export. The method, boiled down: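 Neonatal rat ventricular myocytes infected with adenovirus encoding GFP-HDAC5 and plated on gelatin-coated wells. Cells exposed to compound and stimulated with PGF2α for 2 h, then fixed. Cytoplasmic versus nuclear GFP intensity quantified by high-content imaging.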

Consider two compounds from ChEMBL document CHEMBL1212911, “Identification of potent and selective amidobipyridyl inhibitors of protein kinase D” (J Med Chem, 2010).

As a reminder, the inhibition is the relative decrease from the control value, in per cent. The half-life is the time in which the quantity being followed falls by half. Read a low half-life as rapid decline. As usually defined, the AUC(0-t) is the area under the concentration-time curve up to a stated or last time point. The low end stands for low exposure, the high end for high exposure. For orientation: IC50 means the midpoint of a concentration-inhibition curve. High values mean weaker potency, low ones greater potency. A word on the EC50: it is the concentration at which the effect is half-maximal.

Sequence of Serine/threonine-protein kinase MARK2 (Homo sapiens) (Q7KZI7 whole entry): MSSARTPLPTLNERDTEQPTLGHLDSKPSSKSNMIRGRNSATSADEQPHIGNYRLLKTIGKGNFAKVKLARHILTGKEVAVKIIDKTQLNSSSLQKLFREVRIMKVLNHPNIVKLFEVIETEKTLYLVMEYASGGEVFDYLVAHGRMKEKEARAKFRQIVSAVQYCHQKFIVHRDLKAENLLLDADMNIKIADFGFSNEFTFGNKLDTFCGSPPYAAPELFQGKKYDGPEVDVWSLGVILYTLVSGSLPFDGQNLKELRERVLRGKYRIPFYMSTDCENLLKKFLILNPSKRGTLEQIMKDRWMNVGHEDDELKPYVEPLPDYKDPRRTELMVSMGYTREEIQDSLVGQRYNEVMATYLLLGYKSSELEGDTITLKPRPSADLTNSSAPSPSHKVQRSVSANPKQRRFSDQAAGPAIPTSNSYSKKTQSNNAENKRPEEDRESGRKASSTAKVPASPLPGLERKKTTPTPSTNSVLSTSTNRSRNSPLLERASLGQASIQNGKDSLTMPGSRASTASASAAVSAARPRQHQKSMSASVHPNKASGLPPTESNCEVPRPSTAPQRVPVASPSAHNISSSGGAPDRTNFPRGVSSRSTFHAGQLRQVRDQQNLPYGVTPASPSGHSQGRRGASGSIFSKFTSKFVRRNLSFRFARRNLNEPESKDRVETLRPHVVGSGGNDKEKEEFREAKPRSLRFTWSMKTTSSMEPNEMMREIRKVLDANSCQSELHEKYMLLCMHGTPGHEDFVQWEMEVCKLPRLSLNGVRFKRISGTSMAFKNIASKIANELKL
Sequence of G protein-coupled receptor kinase 5 (Homo sapiens) (P34947 whole entry, looked up): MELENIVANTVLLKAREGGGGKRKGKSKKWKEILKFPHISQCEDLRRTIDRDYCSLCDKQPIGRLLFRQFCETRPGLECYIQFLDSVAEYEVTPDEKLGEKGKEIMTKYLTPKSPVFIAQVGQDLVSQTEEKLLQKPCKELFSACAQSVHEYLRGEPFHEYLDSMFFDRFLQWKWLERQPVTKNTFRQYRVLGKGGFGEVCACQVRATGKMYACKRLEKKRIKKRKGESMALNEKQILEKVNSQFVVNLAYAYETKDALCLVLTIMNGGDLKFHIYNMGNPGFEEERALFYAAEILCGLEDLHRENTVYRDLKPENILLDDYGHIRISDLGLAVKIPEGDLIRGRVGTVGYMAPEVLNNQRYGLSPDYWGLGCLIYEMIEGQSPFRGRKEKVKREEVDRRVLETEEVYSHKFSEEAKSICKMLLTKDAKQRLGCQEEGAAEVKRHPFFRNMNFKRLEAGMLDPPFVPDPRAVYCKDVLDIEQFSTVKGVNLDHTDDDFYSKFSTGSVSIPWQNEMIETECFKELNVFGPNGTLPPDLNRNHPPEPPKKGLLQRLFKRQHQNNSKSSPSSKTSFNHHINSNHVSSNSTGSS
Sequence of Protein kinase C delta type (Homo sapiens) (Q05655 whole entry, looked up): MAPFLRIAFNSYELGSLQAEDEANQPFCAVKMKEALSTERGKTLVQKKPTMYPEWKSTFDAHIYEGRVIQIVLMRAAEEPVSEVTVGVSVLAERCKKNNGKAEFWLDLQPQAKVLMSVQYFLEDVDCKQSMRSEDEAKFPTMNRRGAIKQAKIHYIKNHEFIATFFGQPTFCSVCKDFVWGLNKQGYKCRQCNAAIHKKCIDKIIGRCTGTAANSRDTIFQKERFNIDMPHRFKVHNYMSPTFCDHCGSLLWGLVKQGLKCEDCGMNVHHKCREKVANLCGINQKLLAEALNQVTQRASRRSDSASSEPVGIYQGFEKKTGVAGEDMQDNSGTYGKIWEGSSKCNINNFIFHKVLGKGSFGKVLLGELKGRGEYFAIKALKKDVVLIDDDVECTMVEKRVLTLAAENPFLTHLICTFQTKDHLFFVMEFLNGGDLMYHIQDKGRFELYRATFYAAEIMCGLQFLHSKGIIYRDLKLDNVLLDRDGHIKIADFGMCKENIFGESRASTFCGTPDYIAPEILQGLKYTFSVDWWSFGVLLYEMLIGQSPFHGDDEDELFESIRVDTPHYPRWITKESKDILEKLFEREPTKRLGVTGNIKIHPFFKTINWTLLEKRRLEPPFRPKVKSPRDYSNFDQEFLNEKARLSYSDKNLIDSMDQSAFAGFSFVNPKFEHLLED
Sequence of Serine/threonine-protein kinase MARK1 (Homo sapiens) (Q9P0L2 whole entry, looked up): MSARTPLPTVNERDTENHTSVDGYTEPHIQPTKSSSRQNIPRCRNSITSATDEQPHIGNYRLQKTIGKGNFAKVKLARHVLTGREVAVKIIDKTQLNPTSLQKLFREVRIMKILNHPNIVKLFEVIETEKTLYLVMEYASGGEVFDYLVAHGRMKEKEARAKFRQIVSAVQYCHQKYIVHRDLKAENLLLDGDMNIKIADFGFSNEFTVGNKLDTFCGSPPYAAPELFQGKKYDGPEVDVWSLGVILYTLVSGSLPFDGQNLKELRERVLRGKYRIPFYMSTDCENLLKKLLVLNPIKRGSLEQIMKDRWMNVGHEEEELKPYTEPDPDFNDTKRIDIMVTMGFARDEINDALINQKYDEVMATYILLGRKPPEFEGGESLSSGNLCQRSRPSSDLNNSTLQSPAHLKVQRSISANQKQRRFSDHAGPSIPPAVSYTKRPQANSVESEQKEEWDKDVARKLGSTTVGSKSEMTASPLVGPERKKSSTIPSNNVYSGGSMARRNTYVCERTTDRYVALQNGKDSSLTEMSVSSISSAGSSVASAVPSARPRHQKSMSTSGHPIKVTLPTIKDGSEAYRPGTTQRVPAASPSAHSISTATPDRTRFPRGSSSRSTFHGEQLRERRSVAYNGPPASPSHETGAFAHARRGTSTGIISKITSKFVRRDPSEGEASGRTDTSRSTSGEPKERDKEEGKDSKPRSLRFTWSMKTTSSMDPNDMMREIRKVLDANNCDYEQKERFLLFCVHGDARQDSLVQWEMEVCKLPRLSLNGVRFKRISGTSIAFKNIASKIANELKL
Sequence of Calcium/calmodulin-dependent protein kinase type 1D (Homo sapiens) (Q8IU85 whole entry, looked up): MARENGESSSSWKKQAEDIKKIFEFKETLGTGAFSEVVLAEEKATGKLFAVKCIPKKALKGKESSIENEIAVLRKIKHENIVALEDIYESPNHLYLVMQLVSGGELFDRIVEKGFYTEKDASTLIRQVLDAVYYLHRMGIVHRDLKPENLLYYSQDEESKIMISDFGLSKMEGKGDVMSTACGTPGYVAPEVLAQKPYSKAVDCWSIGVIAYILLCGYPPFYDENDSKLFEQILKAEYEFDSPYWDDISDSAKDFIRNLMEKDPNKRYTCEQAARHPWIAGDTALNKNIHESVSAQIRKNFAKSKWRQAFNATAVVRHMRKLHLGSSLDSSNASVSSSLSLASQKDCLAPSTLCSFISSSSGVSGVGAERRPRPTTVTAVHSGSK
Sequence of Calcium/calmodulin-dependent protein kinase type II subunit delta (Homo sapiens) (Q13557 whole entry): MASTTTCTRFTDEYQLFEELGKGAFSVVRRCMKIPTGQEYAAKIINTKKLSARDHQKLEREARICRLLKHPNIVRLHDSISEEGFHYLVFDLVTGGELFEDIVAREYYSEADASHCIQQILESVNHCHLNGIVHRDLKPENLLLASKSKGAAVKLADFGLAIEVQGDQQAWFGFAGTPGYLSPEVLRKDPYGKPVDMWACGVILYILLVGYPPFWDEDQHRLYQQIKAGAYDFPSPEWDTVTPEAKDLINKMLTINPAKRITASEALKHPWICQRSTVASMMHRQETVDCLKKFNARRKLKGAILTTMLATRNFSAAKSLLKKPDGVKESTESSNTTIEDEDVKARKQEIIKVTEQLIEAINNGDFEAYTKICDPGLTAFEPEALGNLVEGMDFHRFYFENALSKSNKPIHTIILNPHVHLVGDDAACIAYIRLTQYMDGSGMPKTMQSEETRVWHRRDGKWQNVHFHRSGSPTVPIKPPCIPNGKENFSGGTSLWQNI

`c1cc2c(N3CCNCC3)nc(-c3ccnc(NC4CCCCC4)c3)cc2cn1`: the inhibition amounted to 51% in [1]; 80% in [2]; 5% in [3]; 82% in data set [4]; 34% in [5]; 1% in data set [6]. For the same compound, the inhibition in [9] came to 83%; in data set [10], 11%. Further, in data set [7], the half-life is 5.2 h. Besides, the AUC(0-t) at 8 h in data set [8] is 0.19 µM·h.

`N#Cc1cc(-c2ccnc(NC3CCCCC3)c2)nc(N2CCNCC2)c1`: the Ratio with Caco-2 was 0.44. In addition, the IC50 in data set [11] was found to be 130 nM; in data set [12] it was 18 nM. In addition, the EC50 in data set [13] was 66 nM.
